In PubChem BioAssay AID2632 (Broad Institute, 2010):

System: T. cruzi in NIH3T3, immunofluorescence replication, 4 d
Experiment: amastigote replication in infected NIH3T3 cells – imaging, immunofluorescence, NIH3T3 host cells, mechanism study for T. cruzi infection inhibitor project, late-stage follow-up (AID 2632)
Settings: hits give low values
Summary of the method: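 Material: T. cruzi-infected NIH3T3 cells; reagent: T. cruzi trypomastigotes at 100 parasites per host cell; dosing: one dose, 10× IC50; schedule: 2 h parasite infection, then 4-day compound exposure; detection: immunofluorescence imaging with anti-T. cruzi antibody and DAPI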

Compound `Fc1ccc(CCNCc2ccc(Cl)c(Cl)c2)cc1` has a percent infected cells with replication (at 1.22 µM) of 0%.

Compound `CCn1ncc(CN2CCCC(C(=O)c3cccc(OC(C)C)c3)C2)c1C` (configuration not stated) has a percent infected cells with replication (at 0.32 µM) of 2%.

Compound `CC(C)Oc1cccc(C(=O)C2CCCN(Cc3cnc(N4CCCC4)s3)C2)c1` (configuration not stated) has a percent infected cells with replication (at 1.4 µM) of 2%.

For `CC1CCCN(C(=O)Cc2cn(Cc3cccc(Cl)c3)c3ccccc23)C1` (configuration not stated), the percent infected cells with replication (at 17.9 µM) was 0%.

Compound `CCCn1ncc(CN2CCCC(C(=O)c3cccc(OC(C)C)c3)C2)c1C` (configuration not stated) has a percent infected cells with replication (at 0.54 µM) of 4%.

Work on `O=C(NCC1CCCN(Cc2cccc(C(F)(F)F)c2)C1)c1ccc(F)cc1` (configuration not stated) yielded a percent infected cells with replication (at 1.11 µM) of 2%.

For `CSc1ccc(CN2CCCC(CNC(=O)c3ccc(F)cc3)C2)cc1` (configuration not stated), the percent infected cells with replication (at 1.2 µM) was 6%.

For `CN(Cc1ccccc1)C(=O)C1CCCN(Cc2cccc(Cl)c2)C1` (configuration not stated), the percent infected cells with replication (at 1.1 µM) was 0%.

`CCc1ccc2nc(N(CCN(C)C)C(=O)c3ccc4ncsc4c3)sc2c1` gave a percent infected cells with replication (at 0.87 µM) of 2%.

Work on `CC(C)Oc1cccc(C(=O)C2CCCN(Cc3cnn(C(C)C)c3)C2)c1` (configuration not stated) yielded a percent infected cells with replication (at 0.38 µM) of 0%.

Compound `COc1ccccc1/C=C/C(=O)OCCCN(C)C` has a percent infected cells with replication (at 7.93 µM) of 6%.

`COC(=O)N/N=C/c1ccc([N+](=O)[O-])o1` was tested, and the percent infected cells with replication (at 4.69 µM) was 8%.

For `COc1cc(C(=O)NCCC(C)C)ccc1OCc1ccc(Cl)cc1Cl`, the percent infected cells with replication (at 13 µM) was 0%.

With `O=C(CNc1cccc2ccccc12)N/N=C/c1ccc([N+](=O)[O-])o1` the percent infected cells with replication (at 0.64 µM) was 6%.

For `O=C(Cc1cn(Cc2cccc(Cl)c2)c2ccccc12)N1CCCCCC1`, the percent infected cells with replication (at 17.5 µM) was 2%.

Compound `CC(C)=CCCC(C)CN(C)CCc1ccccn1` (configuration not stated) has a percent infected cells with replication (at 0.83 µM) of 2%.

For `COCc1cc(CN2CCCC(CNC(=O)c3ccc(F)cc3)C2)ccc1OC` (configuration not stated), the percent infected cells with replication (at 1.18 µM) was 0%.

Work on `Cc1ccc(NC(=O)CCC(=O)N/N=C/c2ccc([N+](=O)[O-])o2)cc1C` yielded a percent infected cells with replication (at 0.16 µM) of 0%.

In the case of `CC(C)c1cccc(OCCCCN(C)C)c1`, the percent infected cells with replication (at 5.87 µM) is reported as 0%.

Work on `CC(C)(C)OC(=O)N/N=C\c1ccc([N+](=O)[O-])s1` yielded a percent infected cells with replication (at 27 µM) of 2%.

`CC(=O)c1cccc(CN2CCCC(CCC(=O)NCc3ccc(F)c(F)c3)C2)c1` (configuration not stated) gave a percent infected cells with replication (at 0.7 µM) of 8%.

`COc1ccc(CCN(C)C(=O)C2CCCN(Cc3ccc(OC)c(OC)c3)C2)cc1OC` (configuration not stated) gave a percent infected cells with replication (at 1 µM) of 6%.

`OC(COc1ccc2ccccc2c1Br)Cn1ccnc1` (configuration not stated) showed a percent infected cells with replication (at 5.01 µM) of 2%.

For `Cc1ccccc1OCCCCCn1ccnc1`, the percent infected cells with replication (at 5.3 µM) was 4%.

Work on `O=S(=O)(NCC(c1cccnc1)N1CCN(c2ccc(F)cc2)CC1)c1ccccc1` (configuration not stated) yielded a percent infected cells with replication (at 0.66 µM) of 0%.

Work on `CCOc1ccc2oc(=O)cc(CN3CCN(Cc4ccccc4)CC3)c2c1` yielded a percent infected cells with replication (at 2.16 µM) of 0%.

With `CC1CC(C)CN(CCOCCSc2ccccc2)C1` (configuration not stated) the percent infected cells with replication (at 0.89 µM) was 2%.
